Tests used:
FM3A = assay: The compound was tested for growth inhibitory activity against FM3A/0 tumor cell lines; type: functional, cell-based; settings: Mus musculus
HEL [1] = assay: Minimum cytotoxic concentration that causes a microscopically detectable alteration of cell morphology in human embryonic lung cells; type: functional, cell-based
Summary of the method: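 Human embryonic lung cells checked under the microscope. Minimum concentration producing a detectable change in cell morphology.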

HEL [2] = assay: The compound was tested for antiviral activity by measuring the concentration required to reduce plaque formation against Varicella zoster TK+OKA strain; type: functional, cell-based; settings: Homo sapiens
Summary of the method: (§1)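 Plaque reduction in human embryonic lung cells with 20 PFU virus input. EC50 is the concentration that cuts plaque formation by 50%.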

HEL [3] = assay: The compound was tested for antiviral activity by measuring the concentration required to reduce plaque formation against Varicella zoster TK+YS strain; type: functional, cell-based; settings: Homo sapiens; summary of the method: as §1
HEL [4] = assay: The compound was tested for antiviral activity by measuring the concentration required to reduce plaque formation against Varicella zoster TK-(deficient) 07/1 strain; type: functional, cell-based; settings: Homo sapiens; summary of the method: as §1
HEL [5] = assay: The compound was tested for antiviral activity by measuring the concentration required to reduce plaque formation against Varicella zoster TK-(deficient) YS/R strain; type: functional, cell-based; settings: Homo sapiens; summary of the method: as §1
HEL [6] = assay: The compound was tested for antiviral activity by measuring the concentration required to reduce plaque formation against cytomegalo virus Davis strain; type: functional, cell-based; settings: Homo sapiens; summary of the method: as §1
HEL [7] = assay: The compound was tested for cytotoxic concentration required to reduce human embryonic lung cell growth by 50%; type: functional, cell-based
Summary of the method: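 Human embryonic lung cell growth measured. Value is the concentration reducing cell growth by 50%.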

HEp-2 = assay: The compound was tested for growth inhibitory activity against Hep2 tumor cell lines; type: functional, cell-based; settings: Homo sapiens
Summary of the method: (§2)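 Monolayer cells in DMEM with 10% FBS, 2 mM glutamine, penicillin/streptomycin, 37 °C, 5% CO2, plated at 1.5 × 10^4/mL (HeLa, Hep2, MCF7, MiaPaCa2) or 2 × 10^4/mL (Hef522). MTT read-out, percent growth versus untreated controls. Mean of three parallel samples in three experiments; IC50 reported.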

HeLa = assay: The compound was tested for growth inhibitory activity against HeLa tumor cell lines; type: functional, cell-based; settings: Homo sapiens; summary of the method: as §2
L1210 = assay: The compound was tested for growth inhibitory activity against L1210/0 tumor cell lines; type: functional, cell-based; settings: Mus musculus
MCF7 = assay: The compound was tested for growth inhibitory activity against MCF-7 tumor cell lines; type: functional, cell-based; settings: Homo sapiens; summary of the method: as §2
MIA PaCa-2 = assay: The compound was tested for growth inhibitory activity against MiaPaCa2 tumor cell lines; type: functional, cell-based; settings: Homo sapiens; summary of the method: as §2
MOLT-4 = assay: The compound was tested for growth inhibitory activity against Molt4/C8 tumor cell lines; type: functional, cell-based; settings: Homo sapiens
HEL [8] = assay: The compound was tested for antiviral activity by measuring the concentration required to reduce plaque formation against cytomegalo virus AD-169 strain; type: functional, cell-based; settings: Homo sapiens; summary of the method: as §1
CCRF-CEM = assay: The compound was tested for growth inhibitory activity against CEM/0 tumor cell lines; type: functional, cell-based; settings: Homo sapiens
[9] = tested on: Hef522 normal fibroblasts (human); assay: The compound was tested for growth inhibitory activity against normal fibroblast (Hef522)

Structure (SMILES) | IC50 (FM3A) [µM] | MCC (HEL [1]) [µM] | IC50 (HEL [2]) [µM] | IC50 (HEL [3]) [µM] | IC50 (HEL [4]) [µM] | IC50 (HEL [5]) [µM] | IC50 (HEL [6]) [µM] | IC50 (HEL [7]) [µM] | IC50 (HEp-2) [µM] | IC50 (HeLa) [µM] | IC50 (L1210) [µM] | IC50 (MCF7) [µM] | IC50 (MIA PaCa-2) [µM] | IC50 (MOLT-4) [µM] | IC50 (HEL [8]) [µM] | IC50 (CCRF-CEM) [µM] | IC50 [9] [µM]
O=C1O/C(=C\Cn2cc(C(F)(F)F)c(=O)[nH]c2=O)C(OCc2ccccc2)=C1OCc1ccccc1 | 3.6 | 2 | 0.3 | 0.5 | 0.5 | 0.3 | 0.4 | 1 | 40 | 20 | 2 | 40 | 30 | 0.9 | > 0.5 | 1.6 | 60
O=C1O/C(=C\Cn2cc(I)c(=O)[nH]c2=O)C(OCc2ccccc2)=C1OCc1ccccc1 | 22.6 | 5 | 1.3 | 1.4 | > 2 | 1 | > 2 | 3 | 10 | 30 | 7.5 | 70 | 80 | 3.9 | > 2 | 3.3 | 40
O=C1O/C(=C\Cn2cc(F)c(=O)[nH]c2=O)C(OCc2ccccc2)=C1OCc1ccccc1 | 3.4 | 20 | 2.6 | 3.8 | 3.5 | 2.7 | 3.5 | 9 | 20 | 40 | 5.1 | 60 | 40 | 10.9 | 3.5 | 15.1 | 40
O=C1O/C(=C/Cn2cnc3ncnc(Cl)c32)C(OCc2ccccc2)=C1OCc1ccccc1 | 11.4 | 20 | 5 | > 5 | > 5 | 3.8 | > 5 | 20 | 60 | 30 | 4.1 | > 100 | 40 | 6.8 | > 5 | 4.4 | 20
O=C1O/C(=C\Cn2cc(Br)c(=O)[nH]c2=O)C(OCc2ccccc2)=C1OCc1ccccc1 | 17.1 | 5 | 1.3 | > 2 | > 2 | 1 | > 2 | 3 | 90 | 30 | 7.5 | 40 | 80 | 3.9 | > 2 | 3.5 | 30
O=c1[nH]c(=O)n([C@H]2C[C@H](O)[C@@H](CO)O2)cc1/C=C/Br [BRIVUDINE] |  | > 50 | 0.001 | 0.005 | > 50 | > 50 |  | > 100 |  |  |  |  |  |  |  |  | 
O=C1O/C(=C\Cn2cnc3c(-n4cccc4)ncnc32)C(OCc2ccccc2)=C1OCc1ccccc1 | > 200 | 20 | 1.2 | 1.5 | 2.8 | 0.6 | > 0.5 | 4 | > 100 | 70 | 110 | > 100 | > 100 | 3.9 | > 0.5 | 5.8 | > 100
O=C1O/C(=C\Cn2ccc(=O)[nH]c2=O)C(OCc2ccccc2)=C1OCc1ccccc1 | 17.7 | 20 | 3 | 3.4 | 3.4 | 1.8 | 3.5 | 5 | 40 | 50 | 12.9 | 20 | 30 | 4.8 | 3.5 | 13 | 50
Nc1nc2c(ncn2COC(CO)CO)c(=O)[nH]1 [GANCICLOVIR] |  | > 50 |  |  |  |  | 5 | > 50 |  |  |  |  |  |  | 1 |  | 
O=C1O/C(=C\Cn2cnc3c(Cl)ncnc32)C(OCc2ccccc2)=C1OCc1ccccc1 | 16.4 | 20 | > 5 | > 5 | > 5 | > 5 | > 5 | 8 | 60 | 30 | 11.6 | 40 | 60 | 14.8 | > 5 | 15.9 | 50
Nc1nc2c(ncn2COCCO)c(=O)[nH]1 [ACYCLOVIR] |  | > 50 | 0.16 | 0.78 | 17 | 12 |  | > 100 |  |  |  |  |  |  |  |  | 
O=C1O/C(=C\Cn2cc(Cl)c(=O)[nH]c2=O)C(OCc2ccccc2)=C1OCc1ccccc1 | 16.9 | 5 | 1.3 | > 2 | > 2 | 1 | > 2 | 3 | 20 | 40 | 12.2 | 60 | 40 | 6.1 | > 2 | 6 | 30
